In ChEMBL document CHEMBL1811796, “Requirements for mammalian carboxylesterase inhibition by substituted ethane-1,2-diones” (Bioorg Med Chem, 2011):
Calls of active or inactive are those of the source. No cut-off for these calls is given here.

Experiments:
[1] = Cytotoxicity against human U373MG cells expressing human intestinal carboxylesterase after 4 days in drug free medium by coulter counter; type: functional, cell-based, U-373MG ATCC; conditions: U373 MG, 96 h
Acetylcholinesterase = Acetylcholinesterase (Homo sapiens, UniProt P22303); assay: Inhibition of human acetylcholinesterase using acetylthiocholine as substrate by spectrophotometry
In short: (§1)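 Human AChE and BChE were commercial enzymes. Substrate was 1 mM acetylthiocholine for AChE and 1 mM butyrylthiocholine for BChE.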

Cholinesterase = Cholinesterase (Homo sapiens, UniProt P06276); assay: Inhibition of human butyrylcholinesterase using butyrylthiocholine as substrate by spectrophotometry; in short: as §1
Liver carboxylesterase 1 [2] = biological target: T1, Liver carboxylesterase 1 (Homo sapiens, UniProt P23141); assay: Inhibition of human liver carboxylesterase1 using o-nitrophenyl acetate as substrate after 5 mins by spectrophotometry
T1 sequence (P23141 whole entry): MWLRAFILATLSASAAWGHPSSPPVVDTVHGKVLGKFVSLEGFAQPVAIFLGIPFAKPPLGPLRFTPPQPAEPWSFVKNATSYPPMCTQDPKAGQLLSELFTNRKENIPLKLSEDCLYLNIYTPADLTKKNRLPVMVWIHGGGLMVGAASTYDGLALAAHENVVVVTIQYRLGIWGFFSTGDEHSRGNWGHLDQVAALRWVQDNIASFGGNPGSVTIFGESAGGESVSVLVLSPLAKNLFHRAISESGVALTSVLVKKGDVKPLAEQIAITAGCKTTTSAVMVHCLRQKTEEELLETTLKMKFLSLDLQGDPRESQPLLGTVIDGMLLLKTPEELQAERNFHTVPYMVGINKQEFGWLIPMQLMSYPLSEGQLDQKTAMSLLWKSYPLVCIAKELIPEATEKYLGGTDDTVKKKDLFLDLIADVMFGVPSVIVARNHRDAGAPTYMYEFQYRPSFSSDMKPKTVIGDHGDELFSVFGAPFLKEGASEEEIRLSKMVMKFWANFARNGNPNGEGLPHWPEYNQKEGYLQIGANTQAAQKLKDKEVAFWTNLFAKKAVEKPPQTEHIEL
In short: (§2)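 hCE1 and rabbit liver CE were purified from baculovirus-infected Spodoptera frugiperda cells, with 3 mM o-nitrophenyl acetate as substrate. A4₂₀ was read every 15 s for 5 min versus no-inhibitor wells. Screening was at 100 μM; compounds giving >50% reduction were rescreened from 1 pM to 100 μM. Ki came from fitting a partial-inhibition (α, β) model.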

Liver carboxylesterase 1 [3] = biological target: T2, Liver carboxylesterase 1 (Oryctolagus cuniculus, UniProt P12337); assay: Inhibition of rabbit liver carboxylesterase using o-nitrophenyl acetate as substrate after for 5 mins by spectrophotometry; in short: as §2
T2 sequence (P12337 whole entry): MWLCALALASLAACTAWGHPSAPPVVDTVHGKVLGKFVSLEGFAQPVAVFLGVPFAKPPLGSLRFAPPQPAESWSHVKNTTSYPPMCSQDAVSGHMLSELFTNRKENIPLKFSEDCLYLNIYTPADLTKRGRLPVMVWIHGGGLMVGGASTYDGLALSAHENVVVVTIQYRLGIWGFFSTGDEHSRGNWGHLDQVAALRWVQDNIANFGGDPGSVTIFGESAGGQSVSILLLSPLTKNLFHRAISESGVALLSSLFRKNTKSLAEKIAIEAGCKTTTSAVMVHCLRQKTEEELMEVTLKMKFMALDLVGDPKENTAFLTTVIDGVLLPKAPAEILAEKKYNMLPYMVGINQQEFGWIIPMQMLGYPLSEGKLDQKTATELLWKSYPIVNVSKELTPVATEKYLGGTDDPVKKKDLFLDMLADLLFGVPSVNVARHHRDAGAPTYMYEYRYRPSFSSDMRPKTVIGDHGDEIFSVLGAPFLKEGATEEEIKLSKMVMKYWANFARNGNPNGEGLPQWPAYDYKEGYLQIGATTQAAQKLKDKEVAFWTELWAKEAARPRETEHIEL

[4] = Cytotoxicity against human U373MG cells expressing human intestinal carboxylesterase after 4 days in drug free medium by coulter counter in presence of CPT-11; type: functional, cell-based, U-373MG ATCC; conditions: U373 MG, 96 h
In short: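 U373MG cells stably expressing hiCE, seeded at 50,000 cells/well and left to adhere overnight. Cells were pre-incubated 1 h with inhibitor (10 μM), then exposed 2 h to inhibitor plus CPT-11 (0–100 μM). After washing, cells grew 4 days (~3 doublings) in drug-free medium and were counted. Runs were in triplicate, with survival compared to inhibitor-free controls. IC50 was taken from survival curves.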

[5] = Stability of the compound assessed as hydrolysis liberating phenol in aqueous solution at pH 7.4 after 5 mins; type: physicochemical; conditions: read-out: Activity
In short: (§3)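 Compound at 200 μM in 50 mM Hepes pH 7.4, held 1, 5 or 20 min at rt or 37°C, with or without CE. Reactions were stopped with acetonitrile. Products were identified by reverse-phase HPLC with UV detection against phenol/thiophenol/aniline marker standards and no-enzyme samples.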

Cocaine esterase [6] = biological target: T3, Cocaine esterase (Homo sapiens, UniProt O00748); assay: Inhibition of human intestinal carboxylesterase using o-nitrophenyl acetate as substrate after 5 mins by spectrophotometry
T3 sequence (O00748 whole entry): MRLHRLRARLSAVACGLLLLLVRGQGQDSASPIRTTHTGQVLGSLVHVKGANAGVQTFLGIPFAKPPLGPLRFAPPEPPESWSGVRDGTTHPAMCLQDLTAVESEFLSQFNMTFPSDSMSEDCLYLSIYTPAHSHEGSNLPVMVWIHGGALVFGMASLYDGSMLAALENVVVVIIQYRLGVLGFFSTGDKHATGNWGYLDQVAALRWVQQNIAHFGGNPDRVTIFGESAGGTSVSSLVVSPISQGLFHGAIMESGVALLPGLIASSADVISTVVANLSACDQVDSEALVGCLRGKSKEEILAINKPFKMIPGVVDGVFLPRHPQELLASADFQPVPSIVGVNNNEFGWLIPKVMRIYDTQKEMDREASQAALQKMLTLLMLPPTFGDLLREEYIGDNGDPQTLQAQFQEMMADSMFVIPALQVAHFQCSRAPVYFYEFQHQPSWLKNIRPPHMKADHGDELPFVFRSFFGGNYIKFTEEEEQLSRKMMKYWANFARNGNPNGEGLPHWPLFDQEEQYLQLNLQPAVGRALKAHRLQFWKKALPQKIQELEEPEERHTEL

[7] = biological target: T4, intestinal carboxylesterase (cocaine esterase) (Homo sapiens, UniProt O00748); assay: Inhibition of intestinal carboxylesterase in human U373MG cells using 4-methylumbelliferone acetate as substrate at 10 uM after 1 hrs pre-incubation by fluorimetry; type: cell-based, U-373MG ATCC; conditions: U373MG cells with intestinal carboxylesterase, probe 4-methylumbelliferone acetate
T4 sequence (O00748 whole entry): T3 sequence (O00748 whole entry)

Cocaine esterase [8] = biological target: T3, Cocaine esterase; assay: Inhibition of human intestinal carboxylesterase assessed as hydrolysis of CPT-11 after 5 mins by HPLC
U373 MG = assay: Reduction of CPT-11 induced cytotoxicity against human U373MG cells at 10 uM pre-incubated for 1 hr measured after 4 days in drug free medium by coulter counter; type: functional, cell-based; conditions: U-373MG ATCC
In short: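 U373MG cells expressing hiCE were plated at 50,000 cells/well and left to adhere overnight. They got 1 h pre-incubation with 10 μM inhibitor, then 2 h with inhibitor plus CPT-11 (0–100 μM). Cells were washed, grown 4 days drug-free and Coulter-counted. Runs were in triplicate against no-inhibitor controls, and IC50 came from survival curves.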

[9] = Stability of the compound assessed as hydrolysis liberating thiophenol in aqueous solution at pH 7.4 after 5 mins; type: physicochemical; set-up: scale not given: the % may be the effect or the level left; conditions: buffer, pH 7.4, 5 min; in short: as §3

Acetylcholinesterase, sequence (P22303 whole entry): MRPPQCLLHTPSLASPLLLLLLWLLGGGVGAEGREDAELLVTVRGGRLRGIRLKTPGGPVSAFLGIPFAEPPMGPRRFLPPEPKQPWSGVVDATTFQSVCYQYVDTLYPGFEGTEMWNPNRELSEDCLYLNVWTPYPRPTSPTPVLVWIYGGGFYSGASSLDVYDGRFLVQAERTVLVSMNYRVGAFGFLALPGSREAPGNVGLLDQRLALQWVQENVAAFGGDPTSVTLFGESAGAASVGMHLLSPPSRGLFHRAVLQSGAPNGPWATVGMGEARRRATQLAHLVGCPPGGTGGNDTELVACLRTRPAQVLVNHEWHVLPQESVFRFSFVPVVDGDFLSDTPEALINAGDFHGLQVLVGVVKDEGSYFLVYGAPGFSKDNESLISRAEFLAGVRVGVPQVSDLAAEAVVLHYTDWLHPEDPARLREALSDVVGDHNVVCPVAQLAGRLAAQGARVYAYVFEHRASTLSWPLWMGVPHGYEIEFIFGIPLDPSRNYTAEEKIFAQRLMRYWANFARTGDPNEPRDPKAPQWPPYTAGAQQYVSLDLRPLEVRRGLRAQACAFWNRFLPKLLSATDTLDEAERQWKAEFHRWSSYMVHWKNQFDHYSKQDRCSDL
Cholinesterase, sequence (P06276 whole entry): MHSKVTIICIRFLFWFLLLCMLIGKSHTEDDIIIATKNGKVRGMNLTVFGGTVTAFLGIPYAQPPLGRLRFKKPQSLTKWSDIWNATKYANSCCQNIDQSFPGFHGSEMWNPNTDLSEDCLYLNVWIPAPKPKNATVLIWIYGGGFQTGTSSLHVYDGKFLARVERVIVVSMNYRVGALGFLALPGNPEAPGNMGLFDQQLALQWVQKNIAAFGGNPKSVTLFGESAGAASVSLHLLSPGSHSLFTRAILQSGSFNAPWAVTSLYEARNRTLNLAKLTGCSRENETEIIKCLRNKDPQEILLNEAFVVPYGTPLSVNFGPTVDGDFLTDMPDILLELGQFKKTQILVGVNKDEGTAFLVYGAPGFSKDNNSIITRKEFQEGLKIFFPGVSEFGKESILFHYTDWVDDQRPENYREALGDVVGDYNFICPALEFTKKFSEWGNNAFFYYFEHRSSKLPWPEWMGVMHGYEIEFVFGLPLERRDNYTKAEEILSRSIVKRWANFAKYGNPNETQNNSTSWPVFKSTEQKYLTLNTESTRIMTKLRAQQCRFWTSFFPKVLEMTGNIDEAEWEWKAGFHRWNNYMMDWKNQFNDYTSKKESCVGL

SMILES | Ki (Acetylcholinesterase) | Ki (Cholinesterase) | Ki (Liver carboxylesterase 1 [2]) | Ki (Liver carboxylesterase 1 [3]) | Ki (Cocaine esterase [6]) | further results
CCc1c2c(nc3ccc(OC(=O)N4CCC(N5CCCCC5)CC4)cc13)-c1cc3c(c(=O)n1C2)COC(=O)[C@]3(O)CC | – | – | – | – | – | IC50 [1]: 3.6 µM
CCCCC(=O)C(=O)c1ccccc1 | > 100 µM | > 100 µM | 0.0261 µM | – | – | –
CCCCCCCC(=O)C(=O)CCCCCCC | > 100 µM | > 100 µM | 0.0076 µM | – | – | –
CCCC(=O)C(=O)CCC | > 100 µM | > 100 µM | 8.06 µM | 17.8 µM | – | –
CCCCCCC(=O)C(=O)c1ccccc1 | > 100 µM | > 100 µM | 0.00219 µM | 0.0281 µM | – | IC50 [1]: > 100 µM; IC50 [4]: 10.2 µM
CCCC(=O)C(=O)c1ccccc1 | > 100 µM | > 100 µM | 0.102 µM | – | – | –
CCCCC(=O)C(=O)CCCC | > 100 µM | > 100 µM | 0.0466 µM | – | – | –
O=C(Oc1ccccc1)C(=O)Oc1ccccc1 [DIPHENYL ETHANEDIOAT] | > 100 µM | > 100 µM | > 100 µM | > 100 µM | > 100 µM | degraded at 5 min [5]: > 40%
CCC(=O)C(=O)c1ccccc1 | > 100 µM | > 100 µM | 1.55 µM | 12.5 µM | 2.42 µM | inhibition at 1 h, 10 µM [7]: 70.3%; Ki (Cocaine esterase [8]): 2.01 µM
CCCCCCC(=O)C(=O)CCCCCC | > 100 µM | > 100 µM | 0.0048 µM | – | – | IC50 [1]: > 100 µM; IC50 [4]: 4 µM; Activity (U373 MG): inactive
CCC(=O)C(=O)CC | > 100 µM | > 100 µM | > 100 µM | > 100 µM | > 100 µM | –
O=C(C(=O)c1ccccc1)c1ccccc1 [BENZIL] | – | – | – | – | – | IC50 [1]: > 100 µM; IC50 [4]: 22.9 µM
CCCCCCCCC(=O)C(=O)CCCCCCCC | > 100 µM | > 100 µM | 0.00084 µM | – | – | –
O=C(C(=O)C(Br)c1ccccc1)C(Br)c1ccccc1 (stereo not given) | > 100 µM | > 100 µM | 0.107 µM | – | – | –
O=C(C(=O)C1CCCCC1)C1CCCCC1 | – | – | 0.005 µM | 0.027 µM | 0.072 µM | –
CCCCCC(=O)C(=O)CCCCC | > 100 µM | > 100 µM | 0.003 µM | – | – | –
O=C(Cc1ccccc1)C(=O)Cc1ccccc1 | > 100 µM | > 100 µM | 3.08 µM | > 100 µM | 21.6 µM | –
O=C(Cc1ccccc1)C(=O)C(Br)c1ccccc1 (stereo not given) | > 100 µM | > 100 µM | 2.63 µM | 3.68 µM | – | –
CCCCCC(=O)C(=O)c1ccccc1 | > 100 µM | > 100 µM | 0.00665 µM | 0.11 µM | – | –
O=C(Sc1ccccc1)C(=O)Sc1ccccc1 | > 100 µM | > 100 µM | > 100 µM | > 100 µM | > 100 µM | Activity [9]: > 40%
O=C(Nc1ccccc1)C(=O)Nc1ccccc1 | > 100 µM | > 100 µM | > 100 µM | > 100 µM | > 100 µM | –
